In ChEMBL document CHEMBL1144716, “Synthesis of 1-/2-substituted-[1,2,3]triazolo[4,5-g]phthalazine-4,9-diones and evaluation of their cytotoxicity and topoisomerase II inhibition” (Bioorg Med Chem, 2008):
Blank lines part the entries; values can stand above or below the compound they belong to.

Key:
[1] = test system: HCT-15; assay: Cytotoxicity against human HCT15 cells after 3 days by SRB assay; format: functional, cell-based; settings: HCT-15, 72 h
[2] = test system: XF498; assay: Cytotoxicity against human XF498 cells after 3 days by SRB assay; format: functional, cell-based; settings: XF498, 72 h
[3] = test system: SK-MEL-2; assay: Cytotoxicity against human SK-MEL-2 cells after 3 days by SRB assay; format: functional, cell-based; settings: SK-MEL-2, 72 h
[4] = test system: HT-1080; assay: Cytotoxicity against human HT1080 cells after 3 days by SRB assay; format: functional, cell-based; settings: HT-1080, 72 h
[5] = test system: SNU-638; assay: Cytotoxicity against human SNU638 cells after 3 days by SRB assay; format: functional, cell-based; settings: SNU-638, 72 h
[6] = test system: SK-OV-3; assay: Cytotoxicity against human SKOV3 cells after 3 days by SRB assay; format: functional, cell-based; settings: SK-OV-3, 72 h
[7] = test system: HL-60; assay: Cytotoxicity against human HL60 cells after 3 days by SRB assay; format: functional, cell-based; settings: HL-60, 72 h
[8] = biological target: DNA topoisomerase 2-alpha (Homo sapiens, UniProt P11388); assay: Inhibition of human recombinant topoisomerase 2 by decatenation assay
Chain of DNA topoisomerase 2-alpha (P11388 whole entry): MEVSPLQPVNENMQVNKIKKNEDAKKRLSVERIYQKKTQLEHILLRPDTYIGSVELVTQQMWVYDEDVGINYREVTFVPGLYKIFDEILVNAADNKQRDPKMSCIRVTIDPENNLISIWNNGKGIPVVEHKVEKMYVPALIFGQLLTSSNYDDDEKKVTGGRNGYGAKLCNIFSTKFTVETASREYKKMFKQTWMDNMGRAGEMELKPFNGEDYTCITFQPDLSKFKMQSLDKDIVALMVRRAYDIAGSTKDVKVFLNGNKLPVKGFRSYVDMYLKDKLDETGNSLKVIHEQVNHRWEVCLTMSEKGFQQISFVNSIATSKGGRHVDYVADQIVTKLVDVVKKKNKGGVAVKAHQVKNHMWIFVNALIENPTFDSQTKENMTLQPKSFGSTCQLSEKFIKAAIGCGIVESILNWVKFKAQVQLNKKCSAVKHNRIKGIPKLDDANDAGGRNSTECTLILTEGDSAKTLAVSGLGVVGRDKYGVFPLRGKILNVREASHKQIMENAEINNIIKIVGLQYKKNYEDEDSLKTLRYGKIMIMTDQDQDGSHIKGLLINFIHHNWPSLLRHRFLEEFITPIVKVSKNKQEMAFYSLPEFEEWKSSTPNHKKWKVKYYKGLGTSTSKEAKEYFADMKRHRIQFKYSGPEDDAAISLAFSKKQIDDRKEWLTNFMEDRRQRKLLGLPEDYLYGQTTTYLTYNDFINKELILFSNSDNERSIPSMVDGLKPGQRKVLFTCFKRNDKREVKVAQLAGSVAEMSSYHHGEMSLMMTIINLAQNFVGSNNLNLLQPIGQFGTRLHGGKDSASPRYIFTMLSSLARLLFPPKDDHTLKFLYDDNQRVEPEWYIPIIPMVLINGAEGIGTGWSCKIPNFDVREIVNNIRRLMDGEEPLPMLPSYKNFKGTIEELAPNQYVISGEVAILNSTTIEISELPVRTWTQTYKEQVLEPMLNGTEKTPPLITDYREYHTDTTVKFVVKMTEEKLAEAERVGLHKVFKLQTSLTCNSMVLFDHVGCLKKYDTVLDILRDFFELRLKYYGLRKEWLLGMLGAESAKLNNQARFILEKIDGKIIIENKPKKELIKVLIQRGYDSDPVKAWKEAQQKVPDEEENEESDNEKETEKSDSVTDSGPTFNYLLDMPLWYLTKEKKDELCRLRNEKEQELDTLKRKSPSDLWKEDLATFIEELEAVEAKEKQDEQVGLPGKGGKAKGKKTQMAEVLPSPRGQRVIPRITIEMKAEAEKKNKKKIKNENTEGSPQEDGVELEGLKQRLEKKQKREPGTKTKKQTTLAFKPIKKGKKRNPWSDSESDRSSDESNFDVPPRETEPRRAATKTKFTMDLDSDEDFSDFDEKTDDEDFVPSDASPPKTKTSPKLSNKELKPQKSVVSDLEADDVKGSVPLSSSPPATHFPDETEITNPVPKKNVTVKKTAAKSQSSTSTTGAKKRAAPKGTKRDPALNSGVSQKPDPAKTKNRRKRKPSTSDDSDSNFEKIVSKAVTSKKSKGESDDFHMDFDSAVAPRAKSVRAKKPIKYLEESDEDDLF
Procedure, shortened: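 One unit of human recombinant topo II (the amount that fully decatenates 200 ng kDNA) with 200 ng kinetoplast DNA in 50 mM Tris-HCl pH 8, 120 mM KCl, 10 mM MgCl2, 0.5 mM ATP, 0.5 mM DTT, 30 µg/mL BSA. Drug stocks in DMSO. 10 min at 37 °C, stopped with sarkosyl loading dye. Decatenation read on 1% agarose gel in TBE.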

[9] = test system: A549; assay: Cytotoxicity against human A549 cells after 3 days by SRB assay; format: functional, cell-based; settings: A549, 72 h

IC50 [8]: 44400 nM
Structure (SMILES): CCCn1nc2c(n1)C(=O)c1cnncc1C2=O
IC50 [1]: 18 nM
IC50 [2]: 18 nM
IC50 [3]: 9 nM
IC50 [4]: 33 nM
IC50 [5]: 43 nM
IC50 [6]: 9 nM
IC50 [9]: 19 nM
IC50 [7]: 157 nM

IC50 [8]: 49000 nM
Structure (SMILES): CCCn1nnc2c1C(=O)c1cnncc1C2=O
IC50 [1]: 176 nM
IC50 [2]: 85 nM
IC50 [3]: 20 nM
IC50 [4]: 75 nM
IC50 [5]: 212 nM
IC50 [6]: 14 nM
IC50 [9]: 26 nM
IC50 [7]: 83 nM

IC50 [8]: 43200 nM
Structure (SMILES): CCCCn1nnc2c1C(=O)c1cnncc1C2=O
IC50 [1]: 177 nM
IC50 [2]: 181 nM
IC50 [3]: 23 nM
IC50 [4]: 99 nM
IC50 [5]: 155 nM
IC50 [6]: 21 nM
IC50 [9]: 81 nM
IC50 [7]: 89 nM

IC50 [8]: 33300 nM
Structure (SMILES): CC(C)n1nnc2c1C(=O)c1cnncc1C2=O
IC50 [1]: 33 nM
IC50 [2]: 49 nM
IC50 [3]: 16 nM
IC50 [4]: 114 nM
IC50 [5]: 57 nM
IC50 [6]: 49 nM
IC50 [9]: 32 nM
IC50 [7]: 50 nM

IC50 [8]: 55600 nM
Structure (SMILES): CCn1nnc2c1C(=O)c1cnncc1C2=O
IC50 [1]: 39 nM
IC50 [2]: 34 nM
IC50 [3]: 8 nM
IC50 [4]: 68 nM
IC50 [5]: 126 nM
IC50 [6]: 3 nM
IC50 [9]: 6 nM
IC50 [7]: 56 nM

IC50 [8]: 39000 nM
Structure (SMILES): Cn1nnc2c1C(=O)c1cnncc1C2=O
IC50 [1]: 103 nM
IC50 [2]: 35 nM
IC50 [3]: 8 nM
IC50 [4]: 73 nM
IC50 [5]: 241 nM
IC50 [6]: 3 nM
IC50 [9]: 4 nM
IC50 [7]: 82 nM

IC50 [8]: 29800 nM
Structure (SMILES): CC(C)Cn1nnc2c1C(=O)c1cnncc1C2=O
IC50 [1]: 110 nM
IC50 [2]: 140 nM
IC50 [3]: 66 nM
IC50 [4]: 77 nM
IC50 [5]: 69 nM
IC50 [6]: 190 nM
IC50 [9]: 110 nM
IC50 [7]: 75 nM

More lines, now with the values behind:

Structure (SMILES): COc1cccc2c1C(=O)c1c(O)c3c(c(O)c1C2=O)C[C@@](O)(C(=O)CO)C[C@@H]3O[C@H]1C[C@H](N)[C@H](O)[C@H](C)O1 [DOXORUBICIN]
IC50 [1]: 251 nM
IC50 [2]: 44 nM
IC50 [3]: 19 nM
IC50 [4]: 22 nM
IC50 [5]: 52 nM
IC50 [6]: 41 nM
IC50 [7]: 44 nM

Structure (SMILES): Cn1nc2c(n1)C(=O)c1cnncc1C2=O
IC50 [1]: 20 nM
IC50 [2]: 4 nM
IC50 [3]: 2 nM
IC50 [8]: 55600 nM
IC50 [4]: 7.8 nM
IC50 [5]: 54 nM
IC50 [6]: 0.4 nM
IC50 [9]: 2 nM
IC50 [7]: 124 nM

Structure (SMILES): COc1ccc(Cn2nnc3c2C(=O)c2cnncc2C3=O)cc1
IC50 [1]: 59 nM
IC50 [2]: 118 nM
IC50 [3]: 41 nM
IC50 [8]: 28600 nM
IC50 [4]: 330 nM
IC50 [5]: 257 nM
IC50 [6]: 12 nM
IC50 [9]: 54 nM
IC50 [7]: 130 nM

Structure (SMILES): CC(C)n1nc2c(n1)C(=O)c1cnncc1C2=O
IC50 [1]: 14 nM
IC50 [2]: 14 nM
IC50 [3]: 7 nM
IC50 [8]: 54500 nM
IC50 [4]: 55 nM
IC50 [5]: 11 nM
IC50 [6]: 31 nM
IC50 [9]: 9 nM
IC50 [7]: 18 nM

Structure (SMILES): COc1cc([C@@H]2c3cc4c(cc3[C@@H](O[C@@H]3O[C@@H]5CO[C@@H](C)O[C@H]5[C@H](O)[C@H]3O)[C@H]3COC(=O)[C@H]23)OCO4)cc(OC)c1O [ETOPOSIDE]
IC50 [1]: 2800 nM
IC50 [2]: 3480 nM
IC50 [3]: 5720 nM
IC50 [4]: 250 nM
IC50 [5]: 230 nM
IC50 [6]: 4280 nM
IC50 [9]: 1160 nM
IC50 [7]: 370 nM

Structure (SMILES): CC(C)Cn1nc2c(n1)C(=O)c1cnncc1C2=O
IC50 [1]: 29 nM
IC50 [2]: 19 nM
IC50 [3]: 15 nM
IC50 [8]: 19400 nM
IC50 [4]: 85 nM
IC50 [5]: 14 nM
IC50 [6]: 43 nM
IC50 [9]: 19 nM
IC50 [7]: 38 nM

Structure (SMILES): CCn1nc2c(n1)C(=O)c1cnncc1C2=O
IC50 [1]: 18 nM
IC50 [2]: 17 nM
IC50 [3]: 4 nM
IC50 [8]: 61500 nM
IC50 [4]: 204 nM
IC50 [5]: 46 nM
IC50 [6]: 3 nM
IC50 [9]: 18 nM
IC50 [7]: 90 nM

Structure (SMILES): CCCCn1nc2c(n1)C(=O)c1cnncc1C2=O
IC50 [1]: 18 nM
IC50 [2]: 19 nM
IC50 [3]: 15 nM
IC50 [8]: 64800 nM
IC50 [4]: 30 nM
IC50 [5]: 50 nM
IC50 [6]: 17 nM
IC50 [9]: 18 nM
IC50 [7]: 151 nM

Structure (SMILES): O=C1c2cnncc2C(=O)c2[nH]nnc21
IC50 [1]: > 10000 nM
IC50 [2]: > 10000 nM
IC50 [3]: > 10000 nM
IC50 [8]: 52800 nM
IC50 [4]: > 5000 nM
IC50 [5]: > 5000 nM
IC50 [6]: 7640 nM
IC50 [9]: 9020 nM
IC50 [7]: > 5000 nM
